ChEMBL document CHEMBL1134374, “High-throughput permeability pH profile and high-throughput alkane/water log P with artificial membranes” (J Med Chem, 2001)

Assay: Effective permeability (Pe) across a hexadecane membrane (pH 6.8)
Assay type: ADME
Settings: not given
Outline: (§1)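 Passive permeation from donor to acceptor across a polycarbonate filter (3 µm pores, 9–10 µm thick) coated with hexadecane left after hexane evaporation. Donor held 50 µg/mL compound in buffer with 5% DMSO and 100 mM KCl; acceptor held buffer with 5% DMSO. Incubated 5 h at room temperature with light shaking. Acceptor UV absorbance read at 260–290 nm. Wells below 5 kΩ resistance discarded.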

Compared with CC(C)NCC(O)COc1cccc2ccccc12 (stereo unspecified) [PROPRANOLOL], CC(CCc1ccccc1)NCC(O)c1ccc(O)c(C(N)=O)c1 (stereo unspecified) [LABETALOL] is higher in “Log Pe” value: -4.4 cm s-1 for the first, -4.2 cm s-1 for the second.

CN/C(=C/[N+](=O)[O-])NCCSCc1ccc(CN(C)C)o1 [RANITIDINE] and CCN1CCCC1CNC(=O)c1cc(S(N)(=O)=O)ccc1OC (stereo unspecified) [SULPIRIDE] are the same in “Log Pe” value: -4.6 cm s-1 for the first, -4.6 cm s-1 for the second.

Compared with CC(=O)N(O)CCCCCNC(=O)CCC(=O)N(O)CCCCCNC(=O)CCC(=O)N(O)CCCCCN [DEFEROXAMINE], O=C(O)CN(CCN(CC(=O)O)Cc1ccccc1O)Cc1ccccc1O is higher in “Log Pe” value: -5.3 cm s-1 for the first, -5.1 cm s-1 for the second.

Compared with CC(=O)[C@H]1CC[C@H]2[C@@H]3CCC4=CC(=O)CC[C@]4(C)[C@H]3CC[C@]12C [PROGESTERONE], C[C@]12CC[C@H]3[C@@H](CCC4=CC(=O)CC[C@@]43C)[C@@H]1CC[C@@H]2O [TESTOSTERONE] is higher in “Log Pe” value: -3.8 cm s-1 for the first, -3.5 cm s-1 for the second.

Compared with CN(Cc1cnc2nc(N)nc(N)c2n1)c1ccc(C(=O)N[C@@H](CCC(=O)O)C(=O)O)cc1 [METHOTREXATE], CN1C(C(=O)Nc2ccccn2)=C(O)c2ccccc2S1(=O)=O [PIROXICAM] is higher in “Log Pe” value: -4.7 cm s-1 for the first, -4 cm s-1 for the second.

Compared with N=C(N)NC(=O)c1nc(Cl)c(N)nc1N [AMILORIDE], CC(C)(C)NCC(O)c1cc(O)cc(O)c1 (stereo unspecified) [TERBUTALINE] is higher in “Log Pe” value: -4.6 cm s-1 for the first, -4.1 cm s-1 for the second.

Assay: Highest effective permeability across hexadecane membrane (pH 4-8)
Assay type: ADME
Settings: not given
Outline: as §1

Compared with CC(C)NCC(O)COc1cccc2ccccc12 (stereo unspecified) [PROPRANOLOL], CC(CCc1ccccc1)NCC(O)c1ccc(O)c(C(N)=O)c1 (stereo unspecified) [LABETALOL] is higher in “Log Pe” value: -4 cm s-1 for the first, -3.8 cm s-1 for the second.

First: CN/C(=C/[N+](=O)[O-])NCCSCc1ccc(CN(C)C)o1 [RANITIDINE]
Second: CCN1CCCC1CNC(=O)c1cc(S(N)(=O)=O)ccc1OC (stereo unspecified) [SULPIRIDE]
The “Log Pe” value of the first is higher: -4.5 cm s-1 for the first, -4.6 cm s-1 for the second.

Compared with CC(=O)N(O)CCCCCNC(=O)CCC(=O)N(O)CCCCCNC(=O)CCC(=O)N(O)CCCCCN [DEFEROXAMINE], O=C(O)CN(CCN(CC(=O)O)Cc1ccccc1O)Cc1ccccc1O is higher in “Log Pe” value: -5.3 cm s-1 for the first, -5.1 cm s-1 for the second.

Compared with CC(=O)[C@H]1CC[C@H]2[C@@H]3CCC4=CC(=O)CC[C@]4(C)[C@H]3CC[C@]12C [PROGESTERONE], C[C@]12CC[C@H]3[C@@H](CCC4=CC(=O)CC[C@@]43C)[C@@H]1CC[C@@H]2O [TESTOSTERONE] is higher in “Log Pe” value: -3.8 cm s-1 for the first, -3.5 cm s-1 for the second.

Compared with CN(Cc1cnc2nc(N)nc(N)c2n1)c1ccc(C(=O)N[C@@H](CCC(=O)O)C(=O)O)cc1 [METHOTREXATE], CN1C(C(=O)Nc2ccccn2)=C(O)c2ccccc2S1(=O)=O [PIROXICAM] is higher in “Log Pe” value: -4.7 cm s-1 for the first, -3.3 cm s-1 for the second.

First: N=C(N)NC(=O)c1nc(Cl)c(N)nc1N [AMILORIDE]
Second: CC(C)(C)NCC(O)c1cc(O)cc(O)c1 (stereo unspecified) [TERBUTALINE]
The “Log Pe” value of the first is lower: -4.4 cm s-1 for the first, -4.1 cm s-1 for the second.

Assay: Effective permeability corrected for ionization
Assay type: ADME
Settings: not given
Outline: (§2)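 Derived from hexadecane-membrane Pe measured across a pH range, combined with aqueous pKa. Pe is corrected for ionization to give Pul. Pul is then corrected for the unstirred water layer by the Gutknecht–Tosteson relation to give the intrinsic permeability P0.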

CC(C(=O)O)c1cccc(C(=O)c2ccccc2)c1 (stereo unspecified) [KETOPROFEN] and O=C(O)Cc1ccccc1Nc1c(Cl)cccc1Cl [DICLOFENAC] are within 0.2 log units of each other in “Log Pe,max” value: -3.6 for the first, -3.7 for the second.

Assay: Intrinsic permeability of the compound
Assay type: ADME
Settings: not given
Outline: as §2

First: CC(C(=O)O)c1cccc(C(=O)c2ccccc2)c1 (stereo unspecified) [KETOPROFEN]
Second: O=C(O)Cc1ccccc1Nc1c(Cl)cccc1Cl [DICLOFENAC]
The “Log Po” value of the first is lower: -2.7 for the first, -1.3 for the second.

Assay: % absorbed in human GI-tract
Assay type: ADME, organism-based
Settings: in vivo, read-out: % absorbed

Compared with CCCCC(=O)N(Cc1ccc(-c2ccccc2-c2nnn[nH]2)cc1)[C@H](C(=O)O)C(C)C, CC(CCc1ccccc1)NCC(O)c1ccc(O)c(C(N)=O)c1 (stereo unspecified) [LABETALOL] is higher in Fa: 55% for the first, 90% for the second.

Compared with CN/C(=C/[N+](=O)[O-])NCCSCc1ccc(CN(C)C)o1 [RANITIDINE], O=C(O)CN(CCN(CC(=O)O)Cc1ccccc1O)Cc1ccccc1O is lower in Fa: 50% for the first, 5% for the second.

First: CN1CCN(C2=Nc3cc(Cl)ccc3Nc3ccccc32)CC1 [CLOZAPINE]
Second: CN(Cc1cnc2nc(N)nc(N)c2n1)c1ccc(C(=O)N[C@@H](CCC(=O)O)C(=O)O)cc1 [METHOTREXATE]
The Fa of the first is higher: 100% for the first, 20% for the second.

Going from CC(=O)N(O)CCCCCNC(=O)CCC(=O)N(O)CCCCCNC(=O)CCC(=O)N(O)CCCCCN [DEFEROXAMINE] to N=C(N)NC(=O)c1nc(Cl)c(N)nc1N [AMILORIDE], the Fa rises from 2% to 50%.

Compared with CC(=O)[C@H]1CC[C@H]2[C@@H]3CCC4=CC(=O)CC[C@]4(C)[C@H]3CC[C@]12C [PROGESTERONE], C[C@]12CC[C@H]3[C@@H](CCC4=CC(=O)CC[C@@]43C)[C@@H]1CC[C@@H]2O [TESTOSTERONE] is higher in Fa: 91% for the first, 100% for the second.

For CC(C)(C)NCC(O)c1cc(O)cc(O)c1 (stereo unspecified) [TERBUTALINE], the Fa was 70%.

Assay: Partition coefficient (logD6.8)
Assay type: physicochemical
Settings: octanol/water, pH 6.8

In the case of CN1CCN(C2=Nc3cc(Cl)ccc3Nc3ccccc32)CC1 [CLOZAPINE], the logD is reported as 3.

Same assay, conditions: octanol/water, pH 6.8; read-out: logD

First: CCCCC(=O)N(Cc1ccc(-c2ccccc2-c2nnn[nH]2)cc1)[C@H](C(=O)O)C(C)C
Second: CC(CCc1ccccc1)NCC(O)c1ccc(O)c(C(N)=O)c1 (stereo unspecified) [LABETALOL]
The logD of the first is lower: -1.6 for the first, 0.5 for the second.

First: CN/C(=C/[N+](=O)[O-])NCCSCc1ccc(CN(C)C)o1 [RANITIDINE]
Second: O=C(O)CN(CCN(CC(=O)O)Cc1ccccc1O)Cc1ccccc1O
The logD of the first is lower: -1.1 for the first, -0.2 for the second.

CC(=O)N(O)CCCCCNC(=O)CCC(=O)N(O)CCCCCNC(=O)CCC(=O)N(O)CCCCCN [DEFEROXAMINE] and CN(Cc1cnc2nc(N)nc(N)c2n1)c1ccc(C(=O)N[C@@H](CCC(=O)O)C(=O)O)cc1 [METHOTREXATE] are the same in logD: -3 for the first, -3 for the second.

Going from CC(=O)[C@H]1CC[C@H]2[C@@H]3CCC4=CC(=O)CC[C@]4(C)[C@H]3CC[C@]12C [PROGESTERONE] to C[C@]12CC[C@H]3[C@@H](CCC4=CC(=O)CC[C@@]43C)[C@@H]1CC[C@@H]2O [TESTOSTERONE], the logD falls from 4.3 to 3.9.

Compared with N=C(N)NC(=O)c1nc(Cl)c(N)nc1N [AMILORIDE], CN1C(C(=O)Nc2ccccn2)=C(O)c2ccccc2S1(=O)=O [PIROXICAM] is higher in logD: -2.1 for the first, 0.3 for the second.

For CC(C)(C)NCC(O)c1cc(O)cc(O)c1 (stereo unspecified) [TERBUTALINE], the logD was -2.
